Among the data in BindingDB's records for doi:10.1128/aac.00119-07 (Emory University, 2007) are IC50 values, retold here.

Test [1] concerns the target T1, Reverse transcriptase (Human immunodeficiency virus 1, UniProt Q9WKE8). Briefly: Inhibition of HIV1 LAI reverse transcriptase wild type in presence of 5 mM ATP by heteropolymeric DNA polymerase assay. An outline of the steps: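 Heteropolymeric DNA assay with 5 mM ATP added: immobilized 18-mer primer, 5′-A12-(GTCA)5 50-mer template, dATP/dGTP/dCTP/BrdUTP at 1.0 μM each, HEPES 50 mM pH 7.3, MgCl2 10 mM. RT 30–100 pM, incubated at 33°C for 180 min. NaOH strand separation, then anti-BrdU-AP detection at 405 nm. IC50 fitted from seven inhibitor concentrations; two to four runs in duplicate.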

For test [2], the target named is T1, Reverse transcriptase. Description: Inhibition of HIV1 pNL4-3 reverse transcriptase wild type pNL4-3 by heteropolymeric DNA polymerase assay. The method, boiled down:
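Heteropolymeric assay without ATP: plate-bound 18-mer DNA primer (~110 nM) with 50-mer 5′-A12-(GTCA)5 template (190 nM). dATP, dGTP, dCTP and BrdUTP at 1.0 μM each, in HEPES 50 mM pH 7.3, MgCl2 10 mM. RT 30–100 pM, 33°C for 180 min, then NaOH dehybridization and anti-BrdU-AP tracer read at 405 nm. IC50 from seven triphosphate concentrations; two to four runs in duplicate.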

A word on the IC50: it is the concentration at which inhibition is half-maximal. As for `C[C@@H](Cn1cnc2c(N)ncnc21)OCP(=O)(O)OP(=O)(O)OP(=O)(O)O` [Tenofovir diphospahte], the IC50 on Reverse transcriptase [1] was 1.3 µM; on Reverse transcriptase [2], 1.2 µM.
For the molecule `Nc1nc2c(c(=O)[nH]1)NCN2[C@H]1C=C[C@@H](COP(=O)(O)OP(=O)(O)OP(=O)(O)O)C1` [Carbovir-Triphosphate], the figures for the 50% inhibitory concentration (IC50) at Reverse transcriptase [1] and on Reverse transcriptase [2] were 0.9 µM and 1.2 µM, respectively.
